This is an account of results in ChEMBL document CHEMBL1949592, “Synthesis and antiviral activity of 2'-deoxy-2'-fluoro-2'-C-methyl-7-deazapurine nucleosides, their phosphoramidate prodrugs and 5'-triphosphates” (Bioorg Med Chem Lett, 2011).

Data set [1] has as its system Huh-7. Description: (§1) Cytotoxicity against human HuH7 cells assessed as reduction of 50% rRNA level after 96 hrs. It is filed as cell-based. The note with it: huh-7, 96 h. In short, it runs like this: (§2)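 Huh-7 cells carrying the HCV replicon were exposed to compound for 96 h. Toxicity was read as a fall in cellular rRNA.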
Data set [2] relates to Hepatitis C virus. Description: Antiviral activity against Hepatitis C virus infected in human HuH7 cells assessed as decrease in viral RNA level after 96 hrs by RT-PCR. Format: functional, organism-based, Hepacivirus hominis. The note with it: Huh-7, 96 h.
Data set [3] concerns Hepatitis B virus. Put plainly: Antiviral activity against wild type Hepatitis B virus infected in hepatocytes. Format: functional, organism-based. The note with it: Hepatocyte.
Data set [4] concerns Vero. Put plainly: Cytotoxicity against african green monkey Vero cells after 3 days by hemocytometer analysis. It is filed as cell-based. The note with it: Chlorocebus sabaeus, 72 h.
Data set [5] concerns CCRF-CEM. Description: Cytotoxicity against human CEM cells after 6 days by trypan blue exclusion method. Format: cell-based. As to conditions: 144 h.
Data set [6] concerns PBMC. Description: Cytotoxicity against human PBMC after 6 days by trypan blue exclusion method. Format: cell-based. As to conditions: 144 h.
Data set [7] deals with Human immunodeficiency virus 1. Put plainly: Antiviral activity against HIV1 LAV1 infected in PHA-stimulated human PBMC assessed as reduction in RT activity after 6 days by micromethod-based beta scintillation counting. It is filed as functional, organism-based. As to conditions: Human immunodeficiency virus 1, LAV1, 144 h.
Data set [8] has as its system Huh-7. Description: Metabolic stability in human HuH7 cells assessed as diphosphate level at 50 uM after 4 hrs by LC-MS/MS analysis. It is filed as ADME, cell-based. The note with it: huh-7, 4 h. In short, it runs like this: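 For the cellular pharmacology study, Huh-7 cells were incubated separately with the nucleoside or its phosphoramidate prodrug at 50 μM for 4 h at 37 °C, then washed with phosphate-buffered saline before analysis of intracellular metabolites.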

Data set [9] deals with Huh-7. Put plainly: Metabolic stability in human HuH7 cells assessed as 5'-monophosphate level at 50 uM after 4 hrs by LC-MS/MS analysis. It is filed as ADME, cell-based. As to conditions: huh-7, 4 h. The essentials: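 Huh-7 cells were exposed to the parent nucleoside or its phosphoramidate prodrug, each separately at 50 μM, at 37 °C for 4 h, then washed with phosphate-buffered saline before intracellular analysis.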

The nature of data set [10]: as §1. As to conditions: HuH7 cells. Format: cell-based, Huh-7. In short, it runs like this:
as §2

The test system of data set [11] is HepG2. Description: Cytotoxicity against human HepG2 cells by neutral red dye uptake assay. It is filed as cell-based.
Data set [12] deals with Hepacivirus hominis. Put plainly: Fold resistance, ratio of HCV NS5B Cdelta 21 RNA dependent RNA polymerase S282T mutant to IC50 for IC50 for HCV wild type NS5B Cdelta 21 RNA dependent RNA polymerase.
Data set [13] concerns the target RNA-directed RNA polymerase (Hepacivirus hominis, UniProt O39930, S282T). Put plainly: Inhibition of Hepatitis C virus NS5B Cdelta 21 RNA dependent RNA polymerase S282T mutant expressed in Escherichia coli BL21(DE3).
Data set [14] in a line: Inhibition of Hepatitis C virus wild-type NS5B Cdelta 21 RNA dependent RNA polymerase expressed in Escherichia coli BL21(DE3). The arrangement: species or system Hepacivirus hominis.

Active and inactive are the calls of the source. The calls are words filed in the database; no cut-off is given here. Bounds are passed on as bounds.

Usually CC50 stands for the concentration at which the toxic effect on the cells reaches its halfway point. Broadly, the EC50 is the concentration needed to bring the measured effect to its halfway point. One may read the EC90 as the point of the concentration-response curve where the effect stands at 90%. One may read the IC50 as the concentration needed to halve the response being measured.

Sequence of RNA-directed RNA polymerase (O39930 entry or part of it S282T): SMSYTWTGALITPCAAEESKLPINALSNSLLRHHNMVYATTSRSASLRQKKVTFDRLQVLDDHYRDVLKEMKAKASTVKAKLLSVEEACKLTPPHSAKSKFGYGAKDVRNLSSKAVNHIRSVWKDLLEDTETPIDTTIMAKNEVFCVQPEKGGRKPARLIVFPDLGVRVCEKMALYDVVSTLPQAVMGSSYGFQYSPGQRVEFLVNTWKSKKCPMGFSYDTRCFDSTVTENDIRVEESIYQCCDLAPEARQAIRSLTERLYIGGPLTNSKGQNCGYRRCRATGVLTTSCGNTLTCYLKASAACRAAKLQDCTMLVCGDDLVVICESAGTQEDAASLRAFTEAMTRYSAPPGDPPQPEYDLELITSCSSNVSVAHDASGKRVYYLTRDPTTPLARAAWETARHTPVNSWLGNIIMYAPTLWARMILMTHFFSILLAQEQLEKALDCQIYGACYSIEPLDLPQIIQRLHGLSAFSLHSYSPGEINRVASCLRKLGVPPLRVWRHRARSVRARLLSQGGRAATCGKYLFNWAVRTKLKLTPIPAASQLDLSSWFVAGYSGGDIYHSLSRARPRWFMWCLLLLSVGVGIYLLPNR

Consider `C[C@@]1(F)[C@H](O)[C@@H](CO)O[C@@H]1n1cc(C#Cc2ccccc2)c2c(N)ncnc21`, for which, in data set [1], the 50% cytotoxic concentration (CC50) was > 10 µM. The EC50 in data set [2] was > 10 µM; in data set [7], 7.7 µM. Moreover, the EC90 in data set [2] is > 10 µM; in data set [7] it was 38 µM. For the same compound, the result in [3] was inactive. Further, the IC50 was 51.3 µM in [4], 15.7 µM in [5] and 40.8 µM in data set [6].
Turning to `C[C@@]1(F)[C@H](O)[C@@H](CO)O[C@H]1n1ccc2c(N)nc(N)nc21`, in data set [1], the cytotoxic concentration (CC50) is > 10 µM. Besides, the values for the EC50 in data set [2] and in data set [7] were > 10 µM and > 100 µM, respectively. The EC90 in data set [2] was > 10 µM. Also, the Stability result in data set [8] and in data set [9] was “Stable” in each case. For the same compound, the IC50 in data set [4], in [5] and in data set [6] was > 100 µM throughout.
`C[C@@]1(F)[C@H](O)[C@@H](CO)O[C@@H]1n1cc(I)c2c(N)ncnc21`: in [10], the CC50 at 96 h was > 33 µM. Besides, the figures for the concentration giving a half-maximal response (EC50) in data set [2] and in data set [7] were 7 µM and > 100 µM, respectively. Further, the EC90 in [2] is 24.9 µM; in [7], > 100 µM. Also, the Activity entry in [11] is “Toxic”. Further, the outcome in [3] was Active. Besides, the IC50 is 65.9 µM in data set [4], 40.9 µM in data set [5] and > 100 µM in [6].
For the compound `C[C@@]1(F)[C@H](O)[C@@H](CO)O[C@H]1n1cc(I)c2c(N)ncnc21`, in data set [10], the half-maximal cytotoxic concentration (CC50) at 96 h came out at 10.4 µM. Moreover, the EC50 in data set [2] came to 1.1 µM; in data set [7] it was 94 µM. The EC90 in data set [2] is > 33 µM; in data set [7], > 100 µM. The half-maximal inhibitory concentration (IC50) in data set [4] was found to be 21.4 µM; in [5] it was 24 µM; in [6] it was 53.2 µM.
Regarding `COC(=O)/C=C/c1cn([C@H]2O[C@H](CO)[C@@H](O)[C@@]2(C)F)c2ncnc(N)c12`, in [1], the CC50 was > 10 µM. The EC50 was > 10 µM in data set [2] and 0.71 µM in data set [7]. Moreover, the outcome in data set [3] was inactive. Further, the IC50 in data set [4], in data set [5] and in [6] was > 100 µM in each case. For the same compound, the EC90 in data set [7] worked out at 9.5 µM.
As to `C[C@@]1(F)[C@H](O)[C@@H](CO)O[C@H]1n1cc(C#Cc2ccccc2)c2c(N)ncnc21`, the CC50 in data set [1] was < 10 µM. Also, the EC50 in data set [2] is < 10 µM; in data set [7], 10.7 µM. In data set [11], the Activity entry was “Toxic”. Besides, in data set [3], the outcome was Active. In addition, the IC50 is 45.7 µM in data set [4], 11.6 µM in [5] and 41.1 µM in data set [6]. The EC90 in data set [7] was 31.1 µM.
As for `COP(=O)(OC)OP(=O)(OC)OP(=O)(OC)OC[C@H]1O[C@@H](n2cc(F)c3c(N)ncnc32)[C@](C)(F)[C@@H]1O` (stereo partly specified), the Ratio IC50 in data set [12] was found to be 1.5. Also, the IC50 came out at 6 µM in [13] and 4 µM in data set [14].
For `C#Cc1cn([C@H]2O[C@H](CO)[C@@H](O)[C@@]2(C)F)c2nc(N)nc(N)c12`, in [1], the CC50 was > 10 µM. Besides, the results for the EC50 in data set [2] and in [7] were > 10 µM and 7.1 µM, respectively. In addition, the EC90 in [2] was > 10 µM; in data set [7], 59.1 µM. Besides, the outcome in data set [3] was inactive. Besides, the IC50 in data set [4] was found to be 61.7 µM; in data set [5], 26.5 µM; in data set [6], 54 µM.
As for `CCOC(=O)[C@H](C)NP(=O)(OC[C@H]1O[C@@H](n2ccc3c(N)nc(N)nc32)[C@](C)(F)[C@@H]1O)Oc1ccccc1` (stereo partly specified), in data set [1], the CC50 is > 10 µM. The EC50 in data set [2] was > 10 µM; in data set [7], 88 µM. Moreover, the EC90 in [2] was > 10 µM; in [7], > 100 µM. In data set [9], the Stability result was “Unstable”. For the same compound, the IC50 in data set [4], in data set [5] and in [6] was > 100 µM throughout.
As to `COP(=O)(OC)OP(=O)(OC)OP(=O)(OC)OC[C@H]1O[C@@H](n2ccc3c(N)ncnc32)[C@](C)(F)[C@@H]1O` (stereo partly specified), in [12], the Ratio IC50 is 1. This compound also showed an IC50 in data set [13] of 15 µM.
